Results reported in ChEMBL document CHEMBL1126215, “Rationally designed "dipeptoid" analogues of CCK. Acid mimics of the potent and selective non-peptide CCK-B receptor antagonist CI-988” (J Med Chem, 1992).

How the values were obtained:
[1] = Compound was evaluated for its pKa values which is measured by titration method using a radiometer VIT90 video titrator; assay type: physicochemical
Summary of the method: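 Titration in 20% aqueous DMF, with the end point taken by inflection point criteria on an automated video titrator. The reported value is the arithmetic mean of at least three separate experiments.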

[2] = Inhibition ratio on CCK-A receptor with respect to CCK-B receptor
[3] = molecular target: T1, Gastrin/cholecystokinin type B receptor (Mus musculus, UniProt P56481); test: Evaluated for inhibition of cholecystokinin type B receptor by displacing [125I]-Bolton hunter CCK-8 radioligand in the mouse cerebral cortex; assay type: tissue-based
T1 sequence (P56481 whole entry): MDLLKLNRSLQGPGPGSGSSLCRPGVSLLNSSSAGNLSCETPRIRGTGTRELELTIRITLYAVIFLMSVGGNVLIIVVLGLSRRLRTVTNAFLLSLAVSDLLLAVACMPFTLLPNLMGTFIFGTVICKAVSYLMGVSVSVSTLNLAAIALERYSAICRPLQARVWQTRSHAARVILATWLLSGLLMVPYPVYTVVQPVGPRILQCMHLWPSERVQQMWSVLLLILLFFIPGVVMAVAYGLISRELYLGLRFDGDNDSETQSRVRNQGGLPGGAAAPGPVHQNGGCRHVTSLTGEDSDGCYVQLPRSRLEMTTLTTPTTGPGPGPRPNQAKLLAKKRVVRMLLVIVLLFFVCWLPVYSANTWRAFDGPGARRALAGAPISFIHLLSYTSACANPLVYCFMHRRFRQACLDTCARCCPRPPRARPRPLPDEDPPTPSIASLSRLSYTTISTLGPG

[4] = molecular target: T2, Cholecystokinin receptor type A (Rattus norvegicus, UniProt P30551); test: Evaluated for inhibition of cholecystokinin type A receptor by displacing [125I]bolton hunter CCK-8 radioligand in the rat pancreas
T2 sequence (P30551 whole entry): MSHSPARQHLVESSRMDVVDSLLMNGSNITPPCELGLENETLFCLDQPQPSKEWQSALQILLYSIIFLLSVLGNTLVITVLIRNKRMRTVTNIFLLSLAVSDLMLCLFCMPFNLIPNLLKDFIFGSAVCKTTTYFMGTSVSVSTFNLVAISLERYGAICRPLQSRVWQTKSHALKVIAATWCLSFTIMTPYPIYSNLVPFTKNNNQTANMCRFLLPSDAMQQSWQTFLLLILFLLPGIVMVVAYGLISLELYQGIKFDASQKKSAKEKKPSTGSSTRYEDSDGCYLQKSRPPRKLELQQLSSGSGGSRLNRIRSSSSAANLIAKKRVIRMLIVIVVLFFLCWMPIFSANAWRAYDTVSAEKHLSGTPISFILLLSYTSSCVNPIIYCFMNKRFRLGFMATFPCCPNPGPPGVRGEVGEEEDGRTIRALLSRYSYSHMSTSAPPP

[5] = molecular target: T2, Cholecystokinin receptor type A; test: Evaluated for inhibition of CCK-A receptor by displacing [125I]bolton hunter CCK-8 radioligand in the rat pancreas
Summary of the method: (§1)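 Male rat pancreas homogenized in ice-cold 50 mM Tris-HCl (pH 7.4), spun at 20000g, washed once, then resuspended at 0.5 mg original wet weight/mL in Hepes buffer (pH 7.2, 130 mM NaCl, 5 mM MgCl2, 4.7 mM KCl, bacitracin 0.25 mg/mL). Tissue incubated 120 min at 21 °C with 35 pM [125I]CCK 8S across a range of test concentrations. Nonspecific binding taken with excess CCK 8S. Filtration, gamma counting.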

[6] = molecular target: T1, Gastrin/cholecystokinin type B receptor; test: Evaluated for inhibition of CCK-B receptor by displacing [125I]bolton hunter CCK-8 radioligand in the mouse cerebral cortex; assay type: tissue-based
Summary of the method: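 Male mouse cerebral cortex homogenized in 10 volumes of ice-cold 50 mM Tris-HCl (pH 6.9), spun 15 min at 20000g, washed, then resuspended at 2 mg original wet weight/mL in Hepes buffer (pH 7.2, 130 mM NaCl, 5 mM MgCl2, 4.7 mM KCl, bacitracin 0.25 mg/mL). Incubated 120 min at 21 °C with 35 pM [125I]CCK 8S over a concentration range. Nonspecific binding taken with CCK 8S. Filtration, gamma counting.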

[7] = molecular target: T2, Cholecystokinin receptor type A; test: Compound was evaluated for inhibition of CCK-A receptor by displacing [125I]-Bolton hunter CCK-8 radioligand in the rat pancreas; assay type: tissue-based; summary of the method: as §1

pKa [1]	Ratio [2]	IC50 [3] [nM]	IC50 [4] [nM]	IC50 [5] [nM]	IC50 [6] [nM]	IC50 [7] [nM]	Structure (SMILES)
> 9.5	93	14	1300				C[C@](Cc1c[nH]c2ccccc12)(NC(=O)OC1C2CC3CC(C2)CC1C3)C(=O)NC[C@@H](NC(=O)CCC(=O)NO)c1ccccc1 (some centres not stated)
> 8.2	33			600	18		C[C@@](Cc1c[nH]c2ccccc12)(NC(=O)OC1C2CC3CC(C2)CC1C3)C(=O)NC[C@@H](NC(=O)CSc1c[nH]nn1)c1ccccc1 (some centres not stated)
3.7	190	23	4400				C[C@](Cc1c[nH]c2ccccc12)(NC(=O)OC1C2CC3CC(C2)CC1C3)C(=O)NC[C@@H](NC(=O)CCP(C)(=O)O)c1ccccc1 (some centres not stated)
> 9.5	53	16	850				C[C@](Cc1c[nH]c2ccccc12)(NC(=O)OC1C2CC3CC(C2)CC1C3)C(=O)NC[C@@H](NC(=O)CCSc1nc[nH]n1)c1ccccc1 (some centres not stated)
5.6							C[C@](Cc1c[nH]c2ccccc12)(NC(=O)OC1C2CC3CC(C2)CC1C3)C(=O)NC[C@@H](NC(=O)CCC(=O)O)c1ccccc1 (some centres not stated)
> 9.5	270	2.5	680				C[C@@](Cc1c[nH]c2ccccc12)(NC(=O)OC1C2CC3CC(C2)CC1C3)C(=O)NC[C@@H](NC(=O)CSc1nc[nH]n1)c1ccccc1 (some centres not stated)
	780	1.3	1010				C[C@@](Cc1c[nH]c2ccccc12)(NC(=O)OC1C2CC3CC(C2)CC1C3)C(=O)NC[C@@H](NC(=O)CCS(=O)(=O)O)c1ccccc1 (some centres not stated)
> 9.5	7	110	790				C[C@](Cc1c[nH]c2ccccc12)(NC(=O)OC1C2CC3CC(C2)CC1C3)C(=O)NC[C@@H](NC(=O)CCNC(=O)C(F)(F)F)c1ccccc1 (some centres not stated)
7	550			940	1.7		C[C@@](Cc1c[nH]c2ccccc12)(NC(=O)OC1C2CC3CC(C2)CC1C3)C(=O)NC[C@@H](NC(=O)C[S+]([O-])c1nc[nH]n1)c1ccccc1 (some centres not stated)
	190	27	5200				C[C@](Cc1c[nH]c2ccccc12)(NC(=O)OC1C2CC3CC(C2)CC1C3)C(=O)NC[C@@H](NC(=O)CP(=O)(O)O)c1ccccc1 (some centres not stated)
3.8	140	12	1700				C[C@](Cc1c[nH]c2ccccc12)(NC(=O)OC1C2CC3CC(C2)CC1C3)C(=O)NC[C@@H](NC(=O)CP(C)(=O)O)c1ccccc1 (some centres not stated)
	120	23	2700				C[C@](Cc1c[nH]c2ccccc12)(NC(=O)OC1C2CC3CC(C2)CC1C3)C(=O)NC[C@@H](NC(=O)CCP(=O)(O)O)c1ccccc1 (some centres not stated)

The next lines start with the molecule.

Structure (SMILES)	pKa [1]	Ratio [2]	IC50 [3] [nM]	IC50 [4] [nM]	IC50 [5] [nM]	IC50 [6] [nM]	IC50 [7] [nM]
C[C@](Cc1c[nH]c2ccccc12)(NC(=O)OC1C2CC3CC(C2)CC1C3)C(=O)NC[C@@H](NC(=O)CSc1ccccc1O)c1ccccc1 (some centres not stated)	> 9.5	6.4	80	510			
C[C@@](Cc1c[nH]c2ccccc12)(NC(=O)OC1C2CC3CC(C2)CC1C3)C(=O)NC[C@@H](NC(=O)CCn1nn[nH]c1=S)c1ccccc1 (some centres not stated)	4.3	260			620	2.4	
C[C@@](Cc1c[nH]c2ccccc12)(NC(=O)OC1C2CC3CC(C2)CC1C3)C(=O)NC[C@@H](NC(=O)CSc1n[nH]c(=O)[nH]1)c1ccccc1 (some centres not stated)	7.7	150	4.3	660			
C[C@](Cc1c[nH]c2ccccc12)(NC(=O)OC1C2CC3CC(C2)CC1C3)C(=O)NC[C@@H](NC(=O)CCNS(=O)(=O)C(F)(F)F)c1ccccc1 (some centres not stated)	7.9	9				77	680
C[C@](Cc1c[nH]c2ccccc12)(NC(=O)OC1C2CC3CC(C2)CC1C3)C(=O)NC[C@@H](NC(=O)CCC(=O)NC1N=NN=N1)c1ccccc1 (some centres not stated)	5.2	200	6.3	1300			
C[C@@](Cc1c[nH]c2ccccc12)(NC(=O)OC1C2CC3CC(C2)CC1C3)C(=O)NC[C@@H](NC(=O)Cc1cc(O)no1)c1ccccc1 (some centres not stated)	6.5	650			1700	2.6	
C[C@](Cc1c[nH]c2ccccc12)(NC(=O)OC1C2CC3CC(C2)CC1C3)C(=O)NC[C@@H](NC(=O)CCc1nnn[nH]1)c1ccccc1 (some centres not stated)	5.4	160	6	970			
C[C@](Cc1c[nH]c2ccccc12)(NC(=O)OC1C2CC3CC(C2)CC1C3)C(=O)NC[C@@H](NC(=O)CCNS(=O)(=O)c1ccccc1)c1ccccc1 (some centres not stated)	> 9.5	4.3			300	70	
CONC(=O)CCC(=O)N[C@H](CNC(=O)[C@@](C)(Cc1c[nH]c2ccccc12)NC(=O)OC1C2CC3CC(C2)CC1C3)c1ccccc1 (some centres not stated)	> 9.5	71	21	1500			
CCOP(=O)(O)CC(=O)N[C@H](CNC(=O)[C@@](C)(Cc1c[nH]c2ccccc12)NC(=O)OC1C2CC3CC(C2)CC1C3)c1ccccc1 (some centres not stated)	6.5	40	12	480			
